# Assay results published in ChEMBL document CHEMBL1132112, “Novel modifications in the alkenyldiarylmethane (ADAM) series of non-nucleoside reverse transcriptase inhibitors” (J Med Chem, 1999).
# What was measured:
# [1] = Therapeutic index was determined for the compound as CC50/EC50; settings: read-out: TI
# Method in brief: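 Ratio of CC50 (XTT viability, uninfected CEM-SS) to EC50 (XTT protection from HIV-1 RF cytopathicity in CEM-SS). Both values come from triplicates on each plate, two sister plates averaged. NA means no antiviral inhibition up to the cytotoxic concentration.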
# CCRF-CEM = experiment: Concentration inhibiting 50% of mock-infected CEM cells.; format: functional; settings: Homo sapiens
# Method in brief: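 Uninfected (mock-infected) CEM-SS cultures exposed to drug. Viability by XTT, expressed as percent of drug-free control. CC50 is the concentration causing 50% cell death. Triplicates on each plate, two sister plates averaged.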
# [2] = target: T1, Human immunodeficiency virus type 1 reverse transcriptase (Human immunodeficiency virus 1, UniProt Q72547); experiment: Inhibition of HIV-1 Reverse transcriptase using poly-(rc)-oligo(dg) as the template primer.
# Method in brief: (§1)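 Purified p66/51 HIV-1 reverse transcriptase. Inhibition read as incorporation of [32P]-TTP into poly(rA)·oligo(dT) or of [32P]GTP into poly(rC)·oligo(dG) homopolymer template-primer.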
# [3] = target: T1, Human immunodeficiency virus type 1 reverse transcriptase; experiment: Inhibition of HIV-1 Reverse transcriptase using poly-(ra)-oligo(dt) as the template primer.; method in brief: as §1
# CEM-SS [4] = experiment: 50% inhibitory concentration for cytopathicity of HIV-1 RF in CEM-SS cells.; format: functional, cell-based; settings: Homo sapiens
# Method in brief: (§2)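 CEM-SS cells infected with HIV-1 RF; drug-induced protection from viral cytopathic effect read by XTT, as percent of uninfected drug-free control. EC50 is the concentration giving 50% protection. Triplicate wells on each plate, two sister plates; the plate EC50s (each a triplicate average) were averaged. XTT results were confirmed by supernatant RT and p24 levels. NA means no inhibition up to the concentration cytotoxic to uninfected cells.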
# CEM-SS [5] = experiment: 50% inhibitory concentration for cytopathicity of HIV-1 RF in CEM-SS cells; NA=Not active (EC50 uM); format: functional, cell-based, Homo sapiens; method in brief: as §2
# CEM-SS [6] = experiment: 50% inhibitory concentration for cytopathicity of HIV-1 RF in CEM-SS cells; NA=Not active; format: functional, cell-based, Homo sapiens; method in brief: as §2
# [7] = target: T1, Human immunodeficiency virus type 1 reverse transcriptase; experiment: Inhibition of HIV-1 Reverse transcriptase using poly-(rc)-oligo(dg) as the template primer; NI=No inhibition
# Method in brief: (§3)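 Purified p66/51 HIV-1 reverse transcriptase. Inhibition read as incorporation of [32P]-TTP into poly(rA)·oligo(dT) or of [32P]GTP into poly(rC)·oligo(dG) homopolymer template-primer. IC50 taken as concentration giving 50% inhibition.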
# [8] = target: T1, Human immunodeficiency virus type 1 reverse transcriptase; experiment: Inhibition of HIV-1 Reverse transcriptase using poly-(ra)-oligo(dt) as the template primer; no inhibition; method in brief: as §3
# [9] = test system: Human immunodeficiency virus 1; experiment: Inhibition of cytopathic effect of HIV-1 strain wild type enzyme NL4-3 in CEM-SS cells.; format: functional, organism-based; settings: Human immunodeficiency virus 1, CEM-SS
# CEM-SS [10] = experiment: Inhibition of cytopathic effect of HIV-1 RT containing the specified mutation L100I in CEM-SS cells.; format: functional, cell-based, Homo sapiens
# CEM-SS [11] = experiment: Inhibition of cytopathic effect of HIV-1 RT containing the specified mutation K103N in CEM-SS cells.; format: functional, cell-based, Homo sapiens
# CEM-SS [12] = experiment: Inhibition of cytopathic effect of HIV-1 RT containing the specified mutation Y181C resistant to AZT in CEM-SS cells.; format: functional, cell-based, Homo sapiens
# CEM-SS [13] = experiment: Inhibition of cytopathic effect of HIV-1 RT containing the specified mutation Y181C in CEM-SS cells.; format: functional, cell-based, Homo sapiens
# CEM-SS [14] = experiment: Fold resistance of HIV-1 RT containing the specified mutation Y181C in CEM-SS cells; format: functional, Homo sapiens
# Method in brief: (§4)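 Fold resistance of mutant HIV-1 viruses whose RT carries the listed mutation(s), measured against a virus containing wild-type NL4-3 RT. Anti-HIV readout by CEM-SS cytopathic-effect protection.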
# CEM-SS [15] = experiment: Fold resistance of HIV-1 RT containing the specified mutation L100I in CEM-SS cells; format: functional, Homo sapiens; method in brief: as §4
# CEM-SS [16] = experiment: Inhibition of cytopathic effect of HIV-1 RT containing the specified mutation V106A in CEM-SS cells.; format: functional, cell-based, Homo sapiens
# CEM-SS [17] = experiment: Fold resistance of HIV-1 RT containing the specified mutation V108I in CEM-SS cells; format: functional, Homo sapiens; method in brief: as §4
# CEM-SS [18] = experiment: Inhibition of cytopathic effect of HIV-1 RT containing the specified mutation 4X resistant to AZT in CEM-SS cells.; format: functional, cell-based; settings: Homo sapiens
# CEM-SS [19] = experiment: Fold resistance of HIV-1 RT containing the specified mutation K101E in CEM-SS cells; NC=No significant change in sensitivity; format: functional, cell-based; settings: Homo sapiens; method in brief: as §4
# CEM-SS [20] = experiment: Fold resistance of HIV-1 RT containing the specified mutation L74V in CEM-SS cells; S=Enhanced sensitivity; format: functional, cell-based; settings: Homo sapiens; method in brief: as §4
# CEM-SS [21] = experiment: Inhibition of cytopathic effect of HIV-1 RT containing the specified mutation V108I in CEM-SS cells.; format: functional, cell-based, Homo sapiens
# CEM-SS [22] = experiment: Fold resistance of HIV-1 RT containing the specified mutation A98G in CEM-SS cells; format: functional, Homo sapiens; method in brief: as §4
# CEM-SS [23] = experiment: Fold resistance of HIV-1 RT containing the specified mutation L100I resistant to AZT in CEM-SS cells; format: functional, Homo sapiens; method in brief: as §4
# CEM-SS [24] = experiment: Inhibition of cytopathic effect of HIV-1 RT containing the specified mutation L74V in CEM-SS cells.; format: functional, cell-based, Homo sapiens
# CEM-SS [25] = experiment: Fold resistance of HIV-1 RT containing the specified mutation Y188C in CEM-SS cells; format: functional, Homo sapiens; method in brief: as §4
# CEM-SS [26] = experiment: Inhibition of cytopathic effect of HIV-1 RT containing the specified mutation V179D in CEM-SS cells.; format: functional, cell-based, Homo sapiens
# CEM-SS [27] = experiment: Fold resistance of HIV-1 RT containing the specified mutation Y181C resistant to AZT in CEM-SS cells; format: functional, Homo sapiens; method in brief: as §4
# CEM-SS [28] = experiment: Inhibition of cytopathic effect of HIV-1 RT containing the specified mutation K101E in CEM-SS cells.; format: functional, cell-based, Homo sapiens
# CEM-SS [29] = experiment: Inhibition of cytopathic effect of HIV-1 RT containing the specified mutation L100I resistant to AZT in CEM-SS cells.; format: functional, cell-based, Homo sapiens
# CEM-SS [30] = experiment: Fold resistance of HIV-1 RT containing the specified mutation V106A in CEM-SS cells; format: functional, Homo sapiens; method in brief: as §4
# CEM-SS [31] = experiment: Fold resistance of HIV-1 RT containing the specified mutation K103N in CEM-SS cells; format: functional, Homo sapiens; method in brief: as §4
# CEM-SS [32] = experiment: Inhibition of cytopathic effect of HIV-1 RT containing the specified mutation A98G in CEM-SS cells.; format: functional, cell-based, Homo sapiens
# CEM-SS [33] = experiment: Inhibition of cytopathic effect of HIV-1 RT containing the specified mutation Y188C in CEM-SS cells.; format: functional, cell-based, Homo sapiens
# CEM-SS [34] = experiment: Fold resistance of HIV-1 RT containing the specified mutation 4X resistant to AZT in CEM-SS cells; NC=No significant change in sensitivity; format: functional, cell-based; settings: Homo sapiens; method in brief: as §4
# CEM-SS [35] = experiment: Fold resistance of HIV-1 RT containing the specified mutation V179D in CEM-SS cells; format: functional, Homo sapiens; method in brief: as §4
smiles,measurement,setting,value
COC(=O)CCCCC=C(c1cc(Cl)c(OC)c(C(=O)OC)c1)c1cc(Cl)c(OC)c(C(=O)OC)c1,selectivity ratio,[1],101
same,CC50,CCRF-CEM,152 µM
same,IC50,[2],0.47 µM
same,IC50,[3]; read-out: IC50,3.35 µM
same,EC50,CEM-SS [4],1.5 µM
COC(=O)CCCCC(c1cc(Cl)c(OC)c(C(=O)OC)c1)c1cc(Cl)c(OC)c(C(=O)OC)c1,CC50,CCRF-CEM,21.3 µM
same,EC50,CEM-SS [5],Not Active
same,IC50,[2],100 µM
CCC1(CCC/C=C(\c2cc(Cl)c(OC)c(C=O)c2)c2cc(Cl)c(OC)c(CO)c2)OCCO1,CC50,CCRF-CEM,5.8 µM
same,IC50,[2],31.6 µM
same,EC50,CEM-SS [6],Not Active
same,IC50,[3],No inhibition
COC(=O)c1cc(C(=CCCc2ccccc2)c2cc(Br)c(OC)c(C(=O)OC)c2)cc(Br)c1OC,CC50,CCRF-CEM,31.5 µM
same,EC50,CEM-SS [5],Not Active
CCCCCC=C(c1cc(F)c(OC)c(C(=O)OC)c1)c1cc(F)c(OC)c(C(=O)OC)c1,CC50,CCRF-CEM,13.4 µM
same,EC50,CEM-SS [5],Not Active
same,IC50,[2],10 µM
CCC1(CCCC=C(c2cc(Cl)c(OC)c(C(=O)OC)c2)c2cc(Cl)c(OC)c(C(=O)OC)c2)OCCO1,CC50,CCRF-CEM,19.9 µM
same,EC50,CEM-SS [5],Not Active
same,IC50,[7],Not Active
same,IC50,[8],Not Active
COC(=O)c1cc(C(=CCCCCBr)c2cc(Cl)c(OC)c(C(=O)OC)c2)cc(Cl)c1OC,CC50,CCRF-CEM,98.7 µM
same,IC50,[2],11 µM
same,IC50,[3]; read-out: IC50,1.9 µM
same,EC50,CEM-SS [4],2.8 µM
COC(=O)CCCC=C(c1cc(Cl)c(OC)c(C(=O)OC)c1)c1cc(Cl)c(OC)c(C(=O)OC)c1,CC50,CCRF-CEM,31.6 µM
same,EC50,[9],1.78 µM
same,EC50,CEM-SS [10],> 0.16 µM
same,EC50,CEM-SS [11],> 50 µM
same,EC50,CEM-SS [12],> 50 µM
same,EC50,CEM-SS [13],> 50 µM
COC(=O)CCC=C(c1cc(Cl)c(OC)c(C(=O)OC)c1)c1cc(Cl)c(OC)c(C(=O)OC)c1,selectivity ratio,[1],6.1
same,CC50,CCRF-CEM,29.4 µM
same,IC50,[2],7.2 µM
same,IC50,[3]; read-out: IC50,> 100 µM
same,EC50,CEM-SS [4],4.8 µM
CCC(=O)CCCC=C(c1cc(Cl)c(OC)c(C=O)c1)c1cc(Cl)c(OC)c(C=O)c1,CC50,CCRF-CEM,1.13 µM
same,EC50,CEM-SS [6],Not Active
COC(=O)CCCC=C(c1cc(Br)c(OC)c(C(=O)OC)c1)c1cc(Br)c(OC)c(C(=O)OC)c1,Fold resistance,CEM-SS [14],102
same,selectivity ratio,[1],10000
same,CC50,CCRF-CEM,13 µM
same,Fold resistance,CEM-SS [15],4.3
same,EC50,CEM-SS [16],9.51 µM
same,Fold resistance,CEM-SS [17],10
same,EC50,CEM-SS [18],0.07 µM
same,EC50,[9],0.06 µM
same,Fold resistance,CEM-SS [19],No significant changed
same,Fold resistance,CEM-SS [20],Enhanced sensitivity
same,EC50,CEM-SS [21],0.67 µM
same,EC50,CEM-SS [10],0.26 µM
same,Fold resistance,CEM-SS [22],3.7
same,Fold resistance,CEM-SS [23],5.5
same,EC50,CEM-SS [24],0.019 µM
same,Fold resistance,CEM-SS [25],28.8
same,EC50,CEM-SS [11],0.42 µM
same,EC50,CEM-SS [12],3.5 µM
same,EC50,CEM-SS [26],40.2 µM
same,IC50,[2],0.3 µM
same,Fold resistance,CEM-SS [27],58.3
same,EC50,CEM-SS [13],6.13 µM
same,EC50,CEM-SS [28],0.07 µM
same,EC50,CEM-SS [29],0.33 µM
same,Fold resistance,CEM-SS [30],158.5
same,Fold resistance,CEM-SS [31],7
same,EC50,CEM-SS [32],0.22 µM
same,EC50,CEM-SS [33],1.73 µM
same,Fold resistance,CEM-SS [34],No significant changed
same,IC50,[3]; read-out: IC50,1 µM
same,Fold resistance,CEM-SS [35],670
same,EC50,CEM-SS [4],0.0013 µM
